The results in this text go back to ChEMBL document CHEMBL4325835, “Atropisomerism by Design: Discovery of a Selective and Stable Phosphoinositide 3-Kinase (PI3K) β Inhibitor” (J Med Chem, 2018).

For data set [1], the target named is PI3-kinase p110-alpha/p85-alpha (Homo sapiens, UniProt P42336). Description: Inhibition of full length human p110alpha/p85alpha using PIP2 as substrate after 30 mins by TR-FRET assay. Format: protein-complex assay. Summed up:
(§1)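 In vitro kinase assay run against each Class I PI3K isoform, with ATP at 2×Km steady-state concentration; IC50 values are the average of at least 2 determinations.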
Background: TR-FRET usually uses a lanthanide donor and a delayed reading to cut background.

A further data set has as its target PI3K p110 beta/p85 alpha (Homo sapiens, UniProt P42338). Nature of the data set: Inhibition of full length human His-tagged p110beta/p85alpha using PIP2 as substrate after 30 mins by TR-FRET assay. In kind it is protein-complex assay. The method, boiled down:
as §1

The target in data set [2] is PI3-kinase p110-delta/p85-alpha (Homo sapiens, UniProt O00329). Nature of the data set: Inhibition of full length human p110delta/p85alpha using PIP2 as substrate after 30 mins by TR-FRET assay. Format: protein-complex assay. The method, boiled down:
as §1

In data set [3] the target is Phosphatidylinositol 4,5-bisphosphate 3-kinase catalytic subunit gamma isoform (Homo sapiens, UniProt P48736). Description: Inhibition of full length human PI3Kgamma using PIP2 as substrate after 30 mins by TR-FRET assay. The method, boiled down: as §1
The nature of data set [4]: Intrinsic clearance in human liver microsomes at 1 uM measured in presence of NADPH/UDPGA by UHPLC-HRMS based assay. Format: ADME, Microsome.
Data set [5] has as its target T1, Aldehyde oxidase (Homo sapiens, UniProt Q06278).
T1 sequence (Q06278 whole entry): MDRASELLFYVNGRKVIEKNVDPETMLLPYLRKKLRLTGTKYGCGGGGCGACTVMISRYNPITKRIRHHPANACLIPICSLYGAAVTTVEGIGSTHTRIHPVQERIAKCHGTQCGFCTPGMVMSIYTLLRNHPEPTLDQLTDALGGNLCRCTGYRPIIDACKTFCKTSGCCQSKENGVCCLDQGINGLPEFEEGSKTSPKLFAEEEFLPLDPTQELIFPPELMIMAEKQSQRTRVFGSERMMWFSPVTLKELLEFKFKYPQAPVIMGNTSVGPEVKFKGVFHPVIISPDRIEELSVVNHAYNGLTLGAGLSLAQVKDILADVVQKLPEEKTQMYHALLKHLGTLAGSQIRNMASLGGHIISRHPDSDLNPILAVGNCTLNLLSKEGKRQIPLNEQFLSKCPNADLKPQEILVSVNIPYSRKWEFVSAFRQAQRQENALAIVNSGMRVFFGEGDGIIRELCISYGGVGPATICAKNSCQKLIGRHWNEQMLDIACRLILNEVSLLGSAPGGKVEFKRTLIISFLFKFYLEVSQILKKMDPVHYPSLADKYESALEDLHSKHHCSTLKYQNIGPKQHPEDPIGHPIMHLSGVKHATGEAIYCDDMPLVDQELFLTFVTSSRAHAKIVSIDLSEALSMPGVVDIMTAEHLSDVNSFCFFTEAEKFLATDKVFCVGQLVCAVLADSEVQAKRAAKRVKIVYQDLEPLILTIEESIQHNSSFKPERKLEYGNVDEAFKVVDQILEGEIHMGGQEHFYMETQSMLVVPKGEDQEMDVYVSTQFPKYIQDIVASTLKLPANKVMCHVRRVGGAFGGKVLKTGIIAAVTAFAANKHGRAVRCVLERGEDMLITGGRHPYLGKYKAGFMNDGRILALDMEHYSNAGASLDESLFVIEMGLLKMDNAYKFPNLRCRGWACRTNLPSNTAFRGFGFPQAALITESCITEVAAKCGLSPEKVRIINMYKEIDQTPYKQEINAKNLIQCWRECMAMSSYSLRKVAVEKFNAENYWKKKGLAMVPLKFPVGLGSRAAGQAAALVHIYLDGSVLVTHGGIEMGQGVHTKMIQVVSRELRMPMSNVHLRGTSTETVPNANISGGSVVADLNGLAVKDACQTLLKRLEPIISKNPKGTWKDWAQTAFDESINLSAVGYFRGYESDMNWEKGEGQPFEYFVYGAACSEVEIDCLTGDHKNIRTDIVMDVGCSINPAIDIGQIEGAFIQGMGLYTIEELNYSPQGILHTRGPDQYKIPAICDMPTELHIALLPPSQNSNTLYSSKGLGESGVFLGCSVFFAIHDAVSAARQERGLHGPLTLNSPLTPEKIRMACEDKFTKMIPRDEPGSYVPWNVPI
Description: Drug metabolism in human hepatocytes assessed as AO-mediated 4-(6-(2-amino-3-fluoropyridin-4-yl)-2-methyl-4-(4H-1,2,4-triazol-3-yl)-1H-benzo[d]imidazol-1-yl)-5,8-difluoroquinolin-2(1H)-one metabolite formation at 0.5 uM measured up to 250 mins by UHPLC-HRMS based assay. Format: ADME, cell-based.

Data set [6] deals with T1, Aldehyde oxidase. Nature of the data set: Drug metabolism in human hepatocytes assessed as AO-mediated triazole oxidation at 0.5 uM measured up to 250 mins by UHPLC-HRMS based assay. Format: ADME, cell-based.
The target of data set [7] is T1, Aldehyde oxidase. Description: Drug metabolism in human liver cytosol assessed as AO-mediated 4-(6-(2-amino-3-fluoropyridin-4-yl)-2-methyl-4-(4H-1,2,4-triazol-3-yl)-1H-benzo[d]imidazol-1-yl)-5,8-difluoroquinolin-2(1H)-one metabolite formation at 0.5 uM measured after 2 hrs by UHPLC-HRMS based assay. Format: ADME, subcellular.
The target of data set [8] is Voltage-gated inwardly rectifying potassium channel KCNH2 (Homo sapiens, UniProt Q12809). Nature of the data set: Inhibition of human ERG at 25 uM.
Another data set has as its system Cytochrome P450. Description: Inhibition of human CYP450 at 25 uM. Format: ADME, protein assay.
A short description of data set [9]: Fraction unbound in Sprague-Dawley rat plasma. Format: ADME, cell-free.
Data set [10] in a line: Clearance in Sprague-Dawley rat at 1 mg/kg, iv by ESI-LC/MS/MS analysis. In kind it is ADME, organism-based. The settings on record: in vivo.
A short description of data set [11]: Volume of distribution at steady state in Sprague-Dawley rat at 1 mg/kg, iv by ESI-LC/MS/MS analysis. Particulars: in vivo, read-out: Vdss. Format: ADME, organism-based.
Data set [12] is described as follows: Terminal half life in Sprague-Dawley rat at 1 mg/kg, iv by ESI-LC/MS/MS analysis. In kind it is ADME, organism-based. The settings on record: in vivo, read-out: beta t1/2 (converted).
Data set [13] is described as follows: MRT in Sprague-Dawley rat at 1 mg/kg, iv by ESI-LC/MS/MS analysis. In kind it is ADME, organism-based. Particulars: in vivo.
A short description of data set [14]: Oral bioavailability in Sprague-Dawley rat at 5 mg/kg by ESI-LC/MS/MS analysis. Particulars: in vivo. Format: ADME, organism-based.
The nature of data set [15]: Fraction unbound in Beagle dog plasma. In kind it is ADME, cell-free, Canis lupus familiaris.
The nature of data set [16]: Clearance in Beagle dog at 1 mg/kg, iv by ESI-LC/MS/MS analysis. Format: ADME, organism-based, Canis lupus familiaris. The settings on record: in vivo.
Data set [17] can be described thus: Volume of distribution at steady state in Beagle dog at 1 mg/kg, iv by ESI-LC/MS/MS analysis. In kind it is ADME, organism-based, Canis lupus familiaris. The settings on record: in vivo, read-out: Vdss.
Data set [18] can be described thus: Terminal half life in Beagle dog at 1 mg/kg, iv by ESI-LC/MS/MS analysis. In kind it is ADME, organism-based, Canis lupus familiaris. The settings on record: in vivo, read-out: beta t1/2 (converted).
A short description of data set [19]: MRT in Beagle dog at 1 mg/kg, iv by ESI-LC/MS/MS analysis. In kind it is ADME, organism-based, Canis lupus familiaris. Particulars: in vivo.
Data set [20] in a line: Fraction unbound in cynomolgus monkey plasma. In kind it is ADME, cell-free, Macaca fascicularis.
Data set [21] is described as follows: Clearance in cynomolgus monkey at 1 mg/kg, iv by ESI-LC/MS/MS analysis. In kind it is ADME, organism-based, Macaca fascicularis. The settings on record: in vivo.
Data set [22] is described as follows: Volume of distribution at steady state in cynomolgus monkey at 1 mg/kg, iv by ESI-LC/MS/MS analysis. The settings on record: in vivo, read-out: Vdss. Format: ADME, organism-based, Macaca fascicularis.
Data set [23] is described as follows: Terminal half life in cynomolgus monkey at 1 mg/kg, iv by ESI-LC/MS/MS analysis. Particulars: in vivo, read-out: beta t1/2 (converted). Format: ADME, organism-based, Macaca fascicularis.
Data set [24] can be described thus: MRT in cynomolgus monkey at 1 mg/kg, iv by ESI-LC/MS/MS analysis. The settings on record: in vivo. Format: ADME, organism-based, Macaca fascicularis.
A short description of data set [25]: Oral bioavailability in cynomolgus monkey at 5 mg/kg by ESI-LC/MS/MS analysis. In kind it is ADME, organism-based, Macaca fascicularis. The settings on record: in vivo.
Data set [26] in a line: Fraction unbound in rhesus monkey plasma. Format: ADME, cell-free, Macaca mulatta.
Data set [27] is described as follows: Clearance in rhesus monkey at 1 mg/kg, iv by ESI-LC/MS/MS analysis. Format: ADME, organism-based, Macaca mulatta. The settings on record: in vivo.
Data set [28] can be described thus: Volume of distribution at steady state in rhesus monkey at 1 mg/kg, iv by ESI-LC/MS/MS analysis. The settings on record: in vivo, read-out: Vdss. Format: ADME, organism-based, Macaca mulatta.
The nature of data set [29]: Terminal half life in rhesus monkey at 1 mg/kg, iv by ESI-LC/MS/MS analysis. Particulars: in vivo, read-out: beta t1/2 (converted). Format: ADME, organism-based, Macaca mulatta.
Data set [30] in a line: MRT in rhesus monkey at 1 mg/kg, iv by ESI-LC/MS/MS analysis. Particulars: in vivo. In kind it is ADME, organism-based, Macaca mulatta.
Data set [31] is described as follows: Permeability across apical to basolateral side in human Caco2 cells at 10 uM after 1 to 2 hrs by LC/MS/MS analysis. Format: ADME, cell-based. The settings on record: Caco-2, read-out: permeability. Background: Passage across Caco-2 layers is used to estimate intestinal permeability.
Data set [32] can be described thus: Efflux ratio of apparent permeability in human Caco2 cells at 10 uM after 1 to 2 hrs by LC/MS/MS analysis. In kind it is ADME, cell-based. Particulars: Caco-2.
Data set [33] in a line: Conformation stability assessed as rate constant for (P)-4-(1-(5,8-difluoroquinolin-4-yl)-2-methyl-4-(4H-1,2,4-triazol-3-yl)-1H-benzo[d]imidazol-6-yl)-3-fluoropyridin-2-amine formation at 10 mg at 120 degC by chiral SFC analysis. Format: physicochemical.
Data set [34] addresses Phosphatidylinositol 4,5-bisphosphate 3-kinase catalytic subunit beta isoform (Homo sapiens) (UniProt P42338). Nature of the data set: Inhibition of partial length human PI3Kbeta expressed in mammalian system at 10 uM by active site-directed competition binding based KINOMEscan assay. The method, boiled down: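 Active-site-directed competition binding assay across more than 400 human kinases, with compound tested at 10 µM.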

Values joined by “and” are separate entries in the source; they are usually repeats but may differ in a detail not shown here. Equal entries are not always repeated. “Also recorded” adds a separate entry of the source. Active and inactive are the calls of the source. The calls are words filed in the database; no cut-off is given here.

Chain of Phosphatidylinositol 4,5-bisphosphate 3-kinase catalytic subunit gamma isoform (P48736 whole entry, canonical isoform): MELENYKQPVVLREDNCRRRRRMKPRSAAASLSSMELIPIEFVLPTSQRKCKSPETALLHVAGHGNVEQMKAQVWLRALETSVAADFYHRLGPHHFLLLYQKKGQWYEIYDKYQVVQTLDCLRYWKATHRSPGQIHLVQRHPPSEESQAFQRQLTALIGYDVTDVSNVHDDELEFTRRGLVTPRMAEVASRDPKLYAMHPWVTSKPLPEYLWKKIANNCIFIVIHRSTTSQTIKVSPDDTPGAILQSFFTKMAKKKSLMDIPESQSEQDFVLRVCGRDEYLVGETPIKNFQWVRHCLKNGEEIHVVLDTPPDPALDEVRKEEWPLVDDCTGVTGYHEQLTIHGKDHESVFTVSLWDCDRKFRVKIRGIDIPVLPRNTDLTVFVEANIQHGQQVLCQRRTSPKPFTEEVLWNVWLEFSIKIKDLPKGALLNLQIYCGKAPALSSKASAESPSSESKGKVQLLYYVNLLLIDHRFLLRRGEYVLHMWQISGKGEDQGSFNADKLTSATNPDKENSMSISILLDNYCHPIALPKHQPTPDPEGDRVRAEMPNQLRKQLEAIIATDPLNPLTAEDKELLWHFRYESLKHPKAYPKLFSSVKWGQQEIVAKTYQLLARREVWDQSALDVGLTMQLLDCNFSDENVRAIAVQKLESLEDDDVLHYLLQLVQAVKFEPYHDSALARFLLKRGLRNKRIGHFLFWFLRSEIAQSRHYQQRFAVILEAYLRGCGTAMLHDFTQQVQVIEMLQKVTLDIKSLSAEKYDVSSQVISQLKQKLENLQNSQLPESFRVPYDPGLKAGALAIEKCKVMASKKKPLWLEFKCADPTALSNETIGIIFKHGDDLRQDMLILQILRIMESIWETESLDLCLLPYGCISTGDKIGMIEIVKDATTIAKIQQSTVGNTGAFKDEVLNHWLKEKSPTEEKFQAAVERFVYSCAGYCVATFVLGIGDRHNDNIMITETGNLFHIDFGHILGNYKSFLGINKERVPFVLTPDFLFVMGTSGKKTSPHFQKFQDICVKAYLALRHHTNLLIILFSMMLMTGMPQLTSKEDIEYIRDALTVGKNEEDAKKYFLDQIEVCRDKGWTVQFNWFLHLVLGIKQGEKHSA
Chain of PI3K p110 beta/p85 alpha (P27986 whole entry): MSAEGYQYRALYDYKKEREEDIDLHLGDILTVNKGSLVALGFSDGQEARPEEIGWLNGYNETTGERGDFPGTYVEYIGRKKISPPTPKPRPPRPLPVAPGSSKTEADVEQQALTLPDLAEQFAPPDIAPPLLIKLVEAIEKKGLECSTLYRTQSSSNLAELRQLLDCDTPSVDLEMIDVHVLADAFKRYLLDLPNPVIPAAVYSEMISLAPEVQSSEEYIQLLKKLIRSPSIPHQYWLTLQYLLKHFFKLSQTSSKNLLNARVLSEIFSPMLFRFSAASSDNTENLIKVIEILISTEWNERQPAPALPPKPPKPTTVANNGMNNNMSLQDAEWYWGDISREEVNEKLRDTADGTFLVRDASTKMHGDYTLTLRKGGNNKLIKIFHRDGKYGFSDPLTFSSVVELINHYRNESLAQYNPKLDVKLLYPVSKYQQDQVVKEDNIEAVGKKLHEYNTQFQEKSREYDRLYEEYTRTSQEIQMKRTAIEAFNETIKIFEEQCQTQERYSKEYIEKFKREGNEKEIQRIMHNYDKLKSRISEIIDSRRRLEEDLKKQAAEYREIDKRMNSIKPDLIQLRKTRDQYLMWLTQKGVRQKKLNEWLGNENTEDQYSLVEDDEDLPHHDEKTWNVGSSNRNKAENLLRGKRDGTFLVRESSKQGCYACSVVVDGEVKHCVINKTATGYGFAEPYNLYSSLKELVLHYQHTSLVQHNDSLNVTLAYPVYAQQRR
Chain of PI3K p110 beta/p85 alpha (P42338 whole entry): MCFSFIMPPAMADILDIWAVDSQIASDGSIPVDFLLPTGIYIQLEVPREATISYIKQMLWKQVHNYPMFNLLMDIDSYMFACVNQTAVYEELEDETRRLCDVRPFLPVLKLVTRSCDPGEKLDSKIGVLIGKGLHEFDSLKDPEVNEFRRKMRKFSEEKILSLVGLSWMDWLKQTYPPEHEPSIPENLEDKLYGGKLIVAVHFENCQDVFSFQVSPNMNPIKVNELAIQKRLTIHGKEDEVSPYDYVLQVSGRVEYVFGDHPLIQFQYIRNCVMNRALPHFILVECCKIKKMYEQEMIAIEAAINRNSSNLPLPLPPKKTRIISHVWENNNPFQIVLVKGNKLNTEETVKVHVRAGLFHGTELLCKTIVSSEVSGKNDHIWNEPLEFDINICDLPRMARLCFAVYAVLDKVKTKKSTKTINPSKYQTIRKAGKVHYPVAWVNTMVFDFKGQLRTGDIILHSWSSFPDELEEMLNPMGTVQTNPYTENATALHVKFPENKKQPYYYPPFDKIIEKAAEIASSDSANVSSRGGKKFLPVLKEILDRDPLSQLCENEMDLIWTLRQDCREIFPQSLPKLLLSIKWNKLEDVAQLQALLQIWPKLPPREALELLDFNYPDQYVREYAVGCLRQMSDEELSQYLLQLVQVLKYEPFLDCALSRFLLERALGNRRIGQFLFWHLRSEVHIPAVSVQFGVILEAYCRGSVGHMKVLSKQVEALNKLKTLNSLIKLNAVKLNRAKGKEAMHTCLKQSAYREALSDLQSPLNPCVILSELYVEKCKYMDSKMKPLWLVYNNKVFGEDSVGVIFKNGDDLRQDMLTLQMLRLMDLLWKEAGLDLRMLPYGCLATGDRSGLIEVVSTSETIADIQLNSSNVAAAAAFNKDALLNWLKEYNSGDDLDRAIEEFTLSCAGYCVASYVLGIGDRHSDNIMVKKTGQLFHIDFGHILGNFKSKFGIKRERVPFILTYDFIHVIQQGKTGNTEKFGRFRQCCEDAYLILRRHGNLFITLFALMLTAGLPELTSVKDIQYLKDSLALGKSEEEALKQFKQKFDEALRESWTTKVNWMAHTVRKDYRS
Chain of PI3-kinase p110-alpha/p85-alpha (P27986 whole entry, canonical isoform): as the sequence (P27986 whole entry) above
Chain of PI3-kinase p110-alpha/p85-alpha (P42336 whole entry, canonical isoform): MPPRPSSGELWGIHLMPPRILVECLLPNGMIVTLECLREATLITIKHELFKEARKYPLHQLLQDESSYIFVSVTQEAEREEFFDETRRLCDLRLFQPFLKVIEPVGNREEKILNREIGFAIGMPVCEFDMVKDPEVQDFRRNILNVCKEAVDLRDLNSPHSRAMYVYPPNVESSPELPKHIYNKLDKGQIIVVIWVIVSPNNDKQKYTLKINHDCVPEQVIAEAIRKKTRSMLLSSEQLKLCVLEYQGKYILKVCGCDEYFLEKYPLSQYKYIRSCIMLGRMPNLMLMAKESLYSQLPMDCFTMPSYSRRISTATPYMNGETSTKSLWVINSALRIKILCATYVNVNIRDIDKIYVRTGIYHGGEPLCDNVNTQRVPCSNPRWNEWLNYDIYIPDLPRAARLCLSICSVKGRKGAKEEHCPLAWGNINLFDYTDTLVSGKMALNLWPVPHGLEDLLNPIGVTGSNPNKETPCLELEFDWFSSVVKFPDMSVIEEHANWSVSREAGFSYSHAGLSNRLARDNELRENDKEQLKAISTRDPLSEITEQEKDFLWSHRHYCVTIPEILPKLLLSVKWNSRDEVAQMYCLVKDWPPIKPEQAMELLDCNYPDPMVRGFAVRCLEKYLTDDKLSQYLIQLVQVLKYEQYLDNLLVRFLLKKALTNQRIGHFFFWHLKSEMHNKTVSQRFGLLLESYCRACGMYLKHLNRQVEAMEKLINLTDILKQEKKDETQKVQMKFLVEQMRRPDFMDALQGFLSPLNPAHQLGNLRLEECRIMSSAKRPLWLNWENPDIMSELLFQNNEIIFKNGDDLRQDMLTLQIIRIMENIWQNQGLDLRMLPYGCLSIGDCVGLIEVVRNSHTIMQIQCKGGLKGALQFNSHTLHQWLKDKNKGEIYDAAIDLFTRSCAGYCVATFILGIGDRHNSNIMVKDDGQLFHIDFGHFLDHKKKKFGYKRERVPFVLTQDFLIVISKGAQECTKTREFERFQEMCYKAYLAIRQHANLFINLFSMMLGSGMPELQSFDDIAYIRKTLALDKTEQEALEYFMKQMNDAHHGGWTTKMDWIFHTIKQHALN
Chain of PI3-kinase p110-delta/p85-alpha (P27986 whole entry): as the sequence (P27986 whole entry) above
Chain of PI3-kinase p110-delta/p85-alpha (O00329 whole entry): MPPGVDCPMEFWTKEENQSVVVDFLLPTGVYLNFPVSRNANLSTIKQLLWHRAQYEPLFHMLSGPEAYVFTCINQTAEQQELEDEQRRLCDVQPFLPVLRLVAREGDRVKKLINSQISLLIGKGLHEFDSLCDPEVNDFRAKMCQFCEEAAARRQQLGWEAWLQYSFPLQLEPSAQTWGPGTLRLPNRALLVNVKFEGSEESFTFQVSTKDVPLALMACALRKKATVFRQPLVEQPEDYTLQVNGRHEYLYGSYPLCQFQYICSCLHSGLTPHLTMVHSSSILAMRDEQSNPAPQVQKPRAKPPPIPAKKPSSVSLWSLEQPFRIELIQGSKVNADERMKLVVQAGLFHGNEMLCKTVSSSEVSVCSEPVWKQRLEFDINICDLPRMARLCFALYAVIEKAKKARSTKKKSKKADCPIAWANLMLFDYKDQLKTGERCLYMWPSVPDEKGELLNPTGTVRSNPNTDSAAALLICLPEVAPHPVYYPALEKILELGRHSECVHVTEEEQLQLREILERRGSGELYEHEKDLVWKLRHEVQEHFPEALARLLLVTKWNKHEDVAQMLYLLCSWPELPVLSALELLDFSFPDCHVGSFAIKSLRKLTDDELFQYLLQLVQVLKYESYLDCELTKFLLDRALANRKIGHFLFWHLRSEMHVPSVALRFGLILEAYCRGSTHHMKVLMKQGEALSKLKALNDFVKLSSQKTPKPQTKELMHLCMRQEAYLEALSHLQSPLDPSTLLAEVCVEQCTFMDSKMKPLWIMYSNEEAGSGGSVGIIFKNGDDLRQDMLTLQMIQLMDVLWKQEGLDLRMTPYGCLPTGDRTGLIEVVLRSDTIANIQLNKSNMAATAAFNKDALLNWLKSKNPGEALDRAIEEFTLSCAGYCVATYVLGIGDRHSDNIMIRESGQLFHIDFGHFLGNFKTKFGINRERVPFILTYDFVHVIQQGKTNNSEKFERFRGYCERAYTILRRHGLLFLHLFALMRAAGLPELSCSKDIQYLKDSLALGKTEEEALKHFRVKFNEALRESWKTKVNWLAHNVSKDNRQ

Broadly, the IC50 is the concentration at which inhibition is half-maximal. In the case of `Nc1nccc(-c2cc(-c3nnc[nH]3)c3ncn(-c4ccnc5c(F)ccc(F)c45)c3c2)c1F`, the IC50 stood at 233 nM in [1], 11 nM against PI3K p110 beta/p85 alpha, 67 nM in [2] and 0.44 µM in data set [3].
In general, fraction unbound refers to the share of the substance not bound to proteins or other matrix. By clearance is commonly meant a measure of how efficiently the substance is removed, as volume per time. For orientation: MRT means the average time that molecules of a dose stay in the body. The term bioavailability denotes the share of a dose that reaches the circulation, judged against a reference dose that is usually intravenous. One may read the efflux ratio as a quotient of directional permeabilities that is used to spot active efflux. For the compound `Cc1nc2c(-c3nnc[nH]3)cc(-c3ccnc(N)c3F)cc2n1-c1ccnc2c(F)ccc(F)c12`, the IC50 in data set [3] was > 10 µM and 4.27 µM and 4.16 µM. The CLint scaled at 1 µM in data set [4] (liver microsomes, read-out: CLH (converted)) is 2.5 mL/min/kg. For the same compound, the CLH in data set [4] (microsomes, 1 µM) is less than 0.12 L/h/kg. The Drug metabolism entry on Aldehyde oxidase [5] is “Metabolite_Detected”; at Aldehyde oxidase [6], “Metabolite_Detected”; on Aldehyde oxidase [7] it was “Metabolite_Notdetected; also recorded: Metabolite_Detected”. Also, the Stability entry at Aldehyde oxidase [6] is listed as “Stable”. The “inhibition (INH)” value (in data set [8]; in the data set on Cytochrome P450) was “Not Active” in each case. For the same compound, the fraction unbound in data set [9] amounted to 0.19; in data set [15], 0.078; in data set [20], 0.062; in [26], 0.072. Further, the clearance is 11.3 mL/min/kg in data set [10], 3.67 mL/min/kg in data set [16], 1.83 mL/min/kg in data set [21] and 1.67 mL/min/kg in data set [27]. Besides, the Vd in data set [11] turned out to be 2.68 L/kg; in data set [17], 0.89 L/kg; in data set [22] it was 0.45 L/kg; in data set [28], 0.63 L/kg. The half-life in [12] was 573 min; in [18], 217 min; in [23], 310 min; in data set [29], 362 min. Moreover, the MRT in [13] was found to be 3.87 h; in [19] it was 4.04 h; in data set [24] it was 4.3 h; in data set [30] it was 6.2 h. Besides, the bioavailability in data set [14] was 60.4%; in data set [25] it was 64.2%. In addition, the Papp A→B at 10 µM in data set [31] stood at 17 ×10⁻⁶ cm/s. For the same compound, the efflux ratio at 10 µM in [32] is less than 1.5. Moreover, the K in data set [33] was 2.64 ×10⁻⁷ /s. Also, the inhibition result in data set [34] is “Active”.
